Screening results as filed in PubChem.
An excerpt weighted towards active compounds, which were near 2.9% of everything screened.
ADAM17 inh – ADAM17 inhibitors, primary screen, biochemical, QFRET; AID 720648, 2013; inhibition, % at 6.95 µM; recombinant ADAM17, EDANS/DABCYL FRET peptide cleavage; Disintegrin and metalloproteinase domain-containing protein 17 (Homo sapiens), P78536; 370,000 compounds, 0.83% hits;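 active means inhibition above the mean of compounds lying between control limits plus 3 SD, set per campaign, cut at about 8.5% in these data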;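 further: 0% = DMSO-only wells as the low control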
CaV13 ICDI inh – Disruptors of the CACNA1D IQ motif to Ca2+-dependent inactivation inhibitor domain association, primary screening, Förster resonance energy transfer in intact living … | inhibition, % at 12.3 µM | HEK cells, CFP/YFP FRET ICDI-IQ, plate reader, 10 min; percent FRET-ratio fall versus neutral wells | 340,000 compounds, 0.098% hits;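 active means mean replicate inhibition of at least 30% and at least 1% of replicates passing that level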;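 further: 0% = median of the neutral control wells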
ADAM10 inh – human ADAM10 inhibitors, primary screen, biochemical, QFRET, HTS; recombinant ADAM10, EDANS/DABCYL FRET peptide cleavage, 3 h; inhibition, % at 7 µM; 370,000 compounds, 0.62% hits;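 active means inhibition above a per-campaign cutoff equal to the mean of compounds falling between control-based bounds plus 3 SD, cut at about 20% in these data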;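 further: 0% = DMSO wells while the 100% control is not disclosed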
Target sequence (O14672 214-748 limits assumed): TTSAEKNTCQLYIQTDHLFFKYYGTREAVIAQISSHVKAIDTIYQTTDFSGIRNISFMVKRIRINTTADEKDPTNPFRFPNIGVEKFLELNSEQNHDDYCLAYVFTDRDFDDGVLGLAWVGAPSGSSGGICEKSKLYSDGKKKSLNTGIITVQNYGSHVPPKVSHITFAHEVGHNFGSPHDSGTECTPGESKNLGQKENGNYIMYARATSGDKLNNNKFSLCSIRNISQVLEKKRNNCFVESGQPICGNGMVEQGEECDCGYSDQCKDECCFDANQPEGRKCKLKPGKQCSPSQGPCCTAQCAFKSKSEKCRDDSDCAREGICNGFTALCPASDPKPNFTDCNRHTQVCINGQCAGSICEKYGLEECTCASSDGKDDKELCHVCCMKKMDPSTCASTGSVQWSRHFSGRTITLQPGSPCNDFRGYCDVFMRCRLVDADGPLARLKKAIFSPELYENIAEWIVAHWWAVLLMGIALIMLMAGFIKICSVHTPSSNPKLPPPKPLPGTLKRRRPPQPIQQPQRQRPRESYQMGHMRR
CendR NRP1 mod – modulators of CendR peptide binding to NRP-1, primary screen, biochemical, fluorescence polarization, uHTS; FAM-RPARPAR peptide binding to NRP-1; inhibition, % at 25 µM; 360,000 compounds, 0.85% hits;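 active means inhibition or corrected inhibition above about 18%, plus a signal ratio from 0.5 to 1.5, limit read from the data, passing the limit was not always enough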
FAS-TE inh – FAS thioesterase domain inhibitors, primary screen, biochemical, fluorescence intensity, uHTS | AID 602261, 2012 | Fatty acid synthase (Homo sapiens), P49327 | inhibition, % at 15 µM | 360,000 compounds, 0.67% hits | recombinant FAS-TE, OMFH fluorogenic substrate, fluorescence endpoint;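 active means compounds whose normalised, plate-corrected inhibition of enzyme fluorescence in the single-dose primary screen is 50% or more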;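 further: 0% = DMSO with enzyme and 100% = substrate without enzyme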
Arr AP2 block – inhibitors of beta-arrestin/AP2 binding, primary screen, biochemical, GPCR trafficking, flow cytometry. beta-arrestin 1 C-terminal peptide binding to AP2 beta2-adaptin appendage (human). FITC-arrestin peptide / GST-AP2 beads; AP2 beta2 appendage carries R879A mutation. inhibition, % at 10 µM. 340,000 compounds, 0.31% hits;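 active means inhibition above a set limit, near 3 SD of compounds lacking own fluorescence, cut at about 54% in these data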;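 further: plate controls were DMSO wells for no effect and 5 µM unlabelled arrestin peptide for full effect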
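Assay system: GST-AP2 R879A bound to glutathione beads, E. coli-expressed; Medium: PBS with 0.05% Tween 20 and 0.1% BSA; Also added: fluorescein-tagged arrestin peptide at 50 nM final; Timing: 12 min plus 1 h, RT; Measured by: flow cytometry, FL1 (488/535 nm); Evaluation: percent drop in bead-associated FITC signal.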
Starred values were filed as active, the others as inactive; i = inactive; x = no result given; + = active, no number.

SMILES	ADAM17 inh	CaV13 ICDI inh	ADAM10 inh	CendR NRP1 mod	FAS-TE inh	Arr AP2 block
CN(C(=S)SCc1ccccc1)C1CCS(=O)(=O)C1 (stereo not given)	3	-2	-1	4	1	-2
Cc1c(NS(=O)(=O)c2cc(C(=O)Nc3ccc(F)cc3Cl)ccc2Cl)c(=O)n(-c2ccccc2)n1C	-1	-5	-1	13	-3	1
CCOC(=O)CC[C@@]1(C(=O)OCC)C[C@@H](CC(=O)N2CCOCC2)C(=O)N2CCCC=C21	1	x	1	x	x	x
Cc1cc(C)c(S(=O)(=O)c2cccc(Cl)c2)c(Cl)n1	5	-4	5	33*	2	13
COc1ccc(NC(=O)c2c(-c3c(Cl)cccc3Cl)noc2C)c(OC)c1	6	-3	11	26*	21	2
CCCNC(=O)c1ccc2c(=O)c(O)c(C)[nH]c2c1	-28	-6	-109	21*	-13	6
Cc1ccc(C(=O)c2c(NC(=O)CSc3nnc(N)s3)sc3c2CCCC3)cc1	5	-5	4	33*	12	4
Nc1ccc2cccc(O)c2c1	-1	-2	-1	28*	3	20
CC(OC(=O)Cc1c[nH]c2ccccc12)C(=O)Nc1ccccc1[N+](=O)[O-] (stereo not given)	0	-6	1	-2	10	4
O=C(CSc1nnc(-c2ccccn2)n1Cc1ccco1)Nc1ccc(Oc2ccccc2)cc1	3	x	9	x	x	x
O=C(NCCN1CCOCC1)C(=O)NCC1CCCO1 (stereo not given)	4	-7	0	38*	-7	-5
CN(Cc1ccc(Cl)c(Cl)c1)C(C(=O)NCc1ccccc1)c1ccco1 (stereo not given)	0	-3	-3	-10	x	x
CCCC1NC(=O)c2cc3ccccc3cc2-n2c1nc1ccc(C)cc1c2=O (stereo not given)	4	-3	-4	0	27	x
Cc1ccnc(SCc2cn3c(C)cccc3n2)n1	-1	-7	-3	20*	-5	9
COc1ccc(C2NC(=O)c3ccccc3N2)cc1COc1ccc(NC(C)=O)cc1 (stereo not given)	-360	x	i	x	x	x
O=C(CN1CCN(S(=O)(=O)c2ccc(F)cc2)CC1)Nc1ccccc1C(=O)NC1CC1	-4	-5	-1	26*	1	-7
Cc1ccc(S(=O)(=O)N(C)CC(=O)NNC(=O)Cc2cccc(F)c2)cc1	-1	-6	4	13	-7	-20
COc1ccc(-c2cc(NC=O)c3ncc(-c4cccc(C(=O)NCCN(C)C)c4)n3c2)c(OC)c1	-5	-5	-31	-17	1	x
COc1ccccc1C(=O)N1CCCC(c2nc(-c3cccs3)no2)C1 (stereo not given)	2	x	-11	x	x	x
COC(=O)C[C@H]1c2cc(C(F)(F)F)ccc2S(=O)(=O)N1C1CCCC1	1	-4	5	24*	1	1
O=C1C=C(N2CCOCC2)c2cccc3cccc1c23	-12	-6	-24	28*	-10	x
OCCCn1c(C2CCCN2c2nc(-c3ccc(Cl)cc3)cs2)nc2cc(Cl)c(N3CCCCC3)cc21 (stereo not given)	-3	-10	-4	30*	5	-3
Cc1cc(=O)oc(C)c1C(=O)Nc1ccc2nsnc2c1	-19	x	-89	27*	-6	2
C=C(C)CNC(=S)NNC(=O)CCn1c2cc(Cl)ccc2c2ccc(Cl)cc21	5	-17	2	-6	8	8
CC1(C(=O)NC2CCCC2)CCC(=O)N1C1CCN(Cc2ccccc2)CC1 (stereo not given)	-3	-10	2	7	-3	x
SMILES	ADAM17 inh	CaV13 ICDI inh	ADAM10 inh	CendR NRP1 mod	FAS-TE inh	Arr AP2 block
COC(C[C@H]1O[C@@H]1[C@H](O)[C@H](C)OCc1ccccc1)OC	0	-6	2	26*	-11	-8
Cc1nnc2n1NC(c1ccc(Cl)cc1)C(C(=O)N1CCC(C)CC1)S2 (stereo not given)	6	x	7	23*	-2	-6
C[C@@H]1CN([C@@H](C)CO)C(=O)Cc2cc(NC(=O)Nc3ccc(F)cc3)ccc2O[C@@H]1CN(C)Cc1ccc(Cl)c(Cl)c1	13*	-10	34*	1	21	-1
O=c1[nH]c(=O)c2cc([N+](=O)[O-])cc([N+](=O)[O-])c2[nH]1	4	-6	12	7	2	9
N#Cc1ccc(C23CC4(C2)[C@H](CN(P(=O)(c2ccccc2)c2ccccc2)[C@@H]4c2ccccc2)C3c2ccc(Cl)nc2)cc1 (stereo not given in full)	x	x	x	-16	72*	-2
NC(=O)COc1ncn(-c2ccccc2)n1	-5	-5	5	29*	-4	9
CCOc1ccc(NC(=O)COC(=O)c2c[nH]c3ccccc23)cc1	-2	-5	-2	6	-13	x
O=C1C(Cl)=C(N2CCC(C(=O)O)CC2)C(=O)c2ccccc21	x	x	x	35*	20	27
O=C(NCc1ccco1)c1ccc(N2CCOCC2)c([N+](=O)[O-])c1	-2	-3	1	-10	1	5
O=C(c1ccc(F)cc1)C(CN1CCOCC1)c1ccccc1 (stereo not given)	-3	-7	-2	27*	-1	33
Cc1c(CC(=O)O)c(=O)oc2cc3occ(-c4ccccc4)c3cc12	-17	-18	-36	44*	-1	11
COC(=O)c1cc(COC(=O)CNC(=O)c2ccc(Br)cc2)oc1C	1	-5	3	7	2	-4
O=C(CCCN1C(=O)CSc2ncccc21)N1CCN(Cc2ccccc2)CC1	-1	37*	-4	-2	-5	-5
COC(=O)Nc1sc(C(=O)N(C)C)c(C)c1C(=O)OC	-5	-5	0	24*	3	-1
Cc1ccc(CN2CCN(Cc3ccncc3)CC2CCO)o1 (stereo not given)	-4	-4	-1	4	-2	0
O=C(Nc1ccc(F)cc1)C(c1cccc(F)c1)N1CCN(Cc2c(F)cccc2Cl)CC1 (stereo not given)	3	-15	-1	-5	x	x
COc1cc2c(cc1OC)CN(CC(=O)Nc1ccc(F)cc1)C(C(=O)O)C2 (stereo not given)	-20	-5	-26	-3	-4	-5
CCOC(=O)c1ccc(NC(=O)C2(c3ccccc3)CCOCC2)cc1	-1	x	-1	31*	-4	2
